Results published in ChEMBL document CHEMBL4229410, “Facile construction of fused benzimidazole-isoquinolinones that induce cell-cycle arrest and apoptosis in colorectal cancer cells” (Bioorg Med Chem, 2018).
Active and inactive are the calls of the source. The rule behind the calls is not given here.

Columns and labels:
[1] = target: T1, Ribosomal protein S6 kinase alpha-3 (Homo sapiens, UniProt P51812); assay: Binding affinity to human N-terminal RSK2 kinase domain 1 (M1 to D394 residues) expressed in mammalian expression system by KINOMEscan assay
T1 sequence (P51812 whole entry, the tested form may be a part): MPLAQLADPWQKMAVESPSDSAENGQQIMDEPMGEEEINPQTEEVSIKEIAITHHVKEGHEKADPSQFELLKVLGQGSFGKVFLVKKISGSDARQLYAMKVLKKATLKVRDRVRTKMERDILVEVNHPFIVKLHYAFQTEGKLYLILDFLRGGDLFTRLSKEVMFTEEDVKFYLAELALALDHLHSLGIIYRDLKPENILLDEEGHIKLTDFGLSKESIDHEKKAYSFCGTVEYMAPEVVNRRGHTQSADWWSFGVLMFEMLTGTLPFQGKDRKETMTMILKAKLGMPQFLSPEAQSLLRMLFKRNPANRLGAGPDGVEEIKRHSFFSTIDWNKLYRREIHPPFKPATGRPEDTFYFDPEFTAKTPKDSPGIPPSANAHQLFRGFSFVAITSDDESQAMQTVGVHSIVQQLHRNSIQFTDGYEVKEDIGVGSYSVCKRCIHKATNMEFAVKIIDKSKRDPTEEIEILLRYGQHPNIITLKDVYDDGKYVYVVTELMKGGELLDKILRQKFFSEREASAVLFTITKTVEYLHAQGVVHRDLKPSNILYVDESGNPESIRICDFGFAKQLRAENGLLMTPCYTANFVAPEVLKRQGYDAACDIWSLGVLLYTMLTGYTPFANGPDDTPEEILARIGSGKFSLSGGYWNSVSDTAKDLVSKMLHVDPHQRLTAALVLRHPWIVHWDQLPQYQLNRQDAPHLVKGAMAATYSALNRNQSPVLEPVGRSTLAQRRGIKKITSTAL

[2] = target: Tyrosine-protein kinase ABL1 (Homo sapiens, UniProt P00519); assay: Binding affinity to human non-phosphorylated ABL1 (S229 to K512 residues) expressed in mammalian expression system by KINOMEscan assay
HT-29 [3] = assay: Induction of apoptosis in human HT-29 cells assessed as increase in PARP activation after 48 hrs by Western blot analysis; assay type: functional, cell-based
In short: (§1)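 HT29 or SW620 cells were treated at 0, 25, 50 and 75 μM for 48 h and lysed in RIPA with protease and phosphatase inhibitors. Protein was quantified by BCA. 50 μg lysate was run on 8–15% SDS-PAGE and transferred to PVDF. Blocking was 5% BSA/TBST for 2 h; primary antibodies were applied overnight at 4 °C, then HRP secondary 1 h at room temperature.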

SW-620 [4] = assay: Induction of apoptosis in human SW620 cells assessed as late apoptotic cells at 25 uM after 48 hrs by Annexin-V-FITC/propidium iodide staining based flow cytometry (reference value: 1.2%); assay type: functional
HT-29 [5] = assay: Effect on total 4EBP1 expression in human HT-29 cells up to 75 uM after 48 hrs by Western blot analysis; assay type: ADME, cell-based; conditions: ht-29, 48 h; in short: as §1
[6] = target: Atypical kinase COQ8A, mitochondrial (Homo sapiens, UniProt Q8NI60); assay: Inhibition of […] human ADCK3 (M280 to Q647 residues) expressed in bacterial expression system assessed as residual activity at 5 uM by KINOMEscan assay relative to control
Chain of Atypical kinase COQ8A, mitochondrial (Q8NI60 163-647 limits assumed): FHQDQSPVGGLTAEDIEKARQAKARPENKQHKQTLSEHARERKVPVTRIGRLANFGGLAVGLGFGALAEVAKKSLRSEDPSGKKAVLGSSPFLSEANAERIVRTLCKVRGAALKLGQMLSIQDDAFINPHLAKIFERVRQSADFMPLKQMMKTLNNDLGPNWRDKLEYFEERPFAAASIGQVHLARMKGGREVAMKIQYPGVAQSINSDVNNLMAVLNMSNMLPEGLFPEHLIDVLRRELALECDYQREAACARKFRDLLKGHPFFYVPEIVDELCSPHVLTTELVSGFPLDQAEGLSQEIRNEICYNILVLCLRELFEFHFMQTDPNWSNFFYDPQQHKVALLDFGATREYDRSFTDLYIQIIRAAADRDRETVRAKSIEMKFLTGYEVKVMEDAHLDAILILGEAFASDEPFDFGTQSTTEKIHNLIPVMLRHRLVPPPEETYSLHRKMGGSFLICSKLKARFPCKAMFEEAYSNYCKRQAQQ

[7] = target: T2, MAP kinase-interacting serine/threonine-protein kinase 2 (Homo sapiens, UniProt Q9HBH9); assay: Inhibition of human MKNK2 (G63 to S388 residues) expressed in mammalian expression system assessed as residual activity at 5 uM by KINOMEscan assay relative to control
Target sequence in this assay (Q9HBH9 whole entry, looked up, the tested form may be a part): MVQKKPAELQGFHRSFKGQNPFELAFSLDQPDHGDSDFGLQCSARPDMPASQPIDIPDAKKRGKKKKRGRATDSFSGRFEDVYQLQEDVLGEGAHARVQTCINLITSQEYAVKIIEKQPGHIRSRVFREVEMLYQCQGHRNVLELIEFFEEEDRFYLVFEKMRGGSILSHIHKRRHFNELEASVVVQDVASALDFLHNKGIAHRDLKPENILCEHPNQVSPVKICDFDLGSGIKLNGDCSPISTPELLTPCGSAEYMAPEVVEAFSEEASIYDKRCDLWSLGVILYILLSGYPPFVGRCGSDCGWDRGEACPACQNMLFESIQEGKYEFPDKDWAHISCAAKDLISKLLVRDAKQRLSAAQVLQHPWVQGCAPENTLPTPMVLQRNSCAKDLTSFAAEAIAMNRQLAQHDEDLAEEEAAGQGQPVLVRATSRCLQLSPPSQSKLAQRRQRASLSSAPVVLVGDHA

SW-620 [8] = assay: Induction of apoptosis in human SW620 cells assessed as necrotic cells at 75 uM after 48 hrs by Annexin-V-FITC/propidium iodide staining based flow cytometry (reference value: 0.9%); assay type: functional
SW-620 [9] = assay: Effect on total 4EBP1 expression in human SW620 cells up to 75 uM after 48 hrs by Western blot analysis; assay type: ADME, cell-based; conditions: sw-620, 48 h; in short: as §1
[10] = target: Serine/threonine-protein kinase mTOR (Homo sapiens) (UniProt P42345); assay: Inhibition of mTOR in human SW620 cells assessed as reduction in 4EBP1 phosphorylation up to 75 uM after 48 hrs by Western blot analysis; assay type: cell-based
Homo sapiens [11] = organism: Homo sapiens; assay: Inhibition of PI3K in human SW620 cells assessed as reduction in AKT phosphorylation at T308 residue up to 75 uM after 48 hrs by Western blot analysis; assay type: cell-based
SW-620 [12] = assay: Induction of apoptosis in human SW620 cells assessed as early apoptotic cells at 75 uM after 48 hrs by Annexin-V-FITC/propidium iodide staining based flow cytometry (reference value: 0.4%); assay type: functional
[13] = target: Protein kinase C epsilon type (Homo sapiens) (UniProt Q02156); assay: Inhibition of human PRKCE (A378 to P737 residues) expressed in mammalian expression system assessed as residual activity at 5 uM by KINOMEscan assay relative to control
Aurora kinase B = Aurora kinase B (Homo sapiens, UniProt Q96GD4); assay: Binding affinity to human AURKB (D25 to A303 residues) expressed in mammalian expression system by KINOMEscan assay
[14] = target: Casein kinase I isoform delta (Homo sapiens, UniProt P48730); assay: Binding affinity to full length human CSNK1D (M1 to K409 residues) expressed in bacterial expression system by KINOMEscan assay
[15] = target: T1, Ribosomal protein S6 kinase alpha-3; assay: Inhibition of human N-terminal RSK2 kinase domain 1 (M1 to D394 residues) expressed in mammalian expression system assessed as residual activity at 5 uM by KINOMEscan assay relative to control
HT-29 [16] = assay: Induction of apoptosis in human HT-29 cells assessed as reduction in MCL1 expression after 48 hrs by Western blot analysis; assay type: functional, cell-based; in short: as §1
[17] = target: MAP kinase-activated protein kinase 2 (Homo sapiens, UniProt P49137); assay: Inhibition of human MAPKAPK2 (V48 to D345 residues) expressed in bacterial expression system assessed as residual activity at 5 uM by KINOMEscan assay relative to control
Chain of MAP kinase-activated protein kinase 2 (P49137 whole entry, looked up, the tested form may be a part): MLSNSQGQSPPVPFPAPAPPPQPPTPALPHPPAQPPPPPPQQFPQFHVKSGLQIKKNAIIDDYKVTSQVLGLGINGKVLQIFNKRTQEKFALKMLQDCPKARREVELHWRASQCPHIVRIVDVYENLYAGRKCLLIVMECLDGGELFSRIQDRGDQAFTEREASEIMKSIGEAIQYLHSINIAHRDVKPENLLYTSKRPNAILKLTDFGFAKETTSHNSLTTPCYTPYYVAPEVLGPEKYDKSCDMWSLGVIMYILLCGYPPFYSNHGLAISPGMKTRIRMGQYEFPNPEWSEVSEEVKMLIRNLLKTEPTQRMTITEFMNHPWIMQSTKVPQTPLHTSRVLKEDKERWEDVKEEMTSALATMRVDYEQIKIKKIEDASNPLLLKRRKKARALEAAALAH

[18] = target: High affinity nerve growth factor receptor (Homo sapiens, UniProt P04629); assay: Inhibition of human TRKA (G475 to G790 residues) expressed in mammalian expression system assessed as residual activity at 5 uM by KINOMEscan assay relative to control
Chain of High affinity nerve growth factor receptor (P04629 33-796 limits assumed): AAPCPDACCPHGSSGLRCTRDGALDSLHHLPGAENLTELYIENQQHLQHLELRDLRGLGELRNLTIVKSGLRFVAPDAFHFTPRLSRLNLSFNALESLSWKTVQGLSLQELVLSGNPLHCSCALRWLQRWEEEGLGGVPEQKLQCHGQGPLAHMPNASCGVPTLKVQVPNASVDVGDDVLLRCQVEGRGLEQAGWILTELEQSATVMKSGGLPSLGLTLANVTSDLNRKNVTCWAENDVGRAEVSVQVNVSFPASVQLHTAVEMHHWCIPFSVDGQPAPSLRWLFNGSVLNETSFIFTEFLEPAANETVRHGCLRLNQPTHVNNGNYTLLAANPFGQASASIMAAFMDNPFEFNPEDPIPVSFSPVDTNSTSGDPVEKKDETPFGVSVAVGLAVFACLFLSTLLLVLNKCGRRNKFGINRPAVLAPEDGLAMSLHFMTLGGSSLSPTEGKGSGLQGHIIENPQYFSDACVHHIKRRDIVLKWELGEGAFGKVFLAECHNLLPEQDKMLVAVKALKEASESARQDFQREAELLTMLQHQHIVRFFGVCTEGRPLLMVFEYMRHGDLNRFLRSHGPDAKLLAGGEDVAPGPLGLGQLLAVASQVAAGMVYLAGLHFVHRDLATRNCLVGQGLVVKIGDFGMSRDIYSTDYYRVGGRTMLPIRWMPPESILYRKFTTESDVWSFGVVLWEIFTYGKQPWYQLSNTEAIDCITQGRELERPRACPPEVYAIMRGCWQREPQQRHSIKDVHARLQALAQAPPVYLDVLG

Homo sapiens [19] = organism: Homo sapiens; assay: Inhibition of PI3K in human SW620 cells assessed as reduction in AKT phosphorylation at S473 residue up to 75 uM after 48 hrs by Western blot analysis; assay type: cell-based
[20] = target: MAP kinase-interacting serine/threonine-protein kinase 1 (Homo sapiens, UniProt Q9BUB5); assay: Inhibition of full length human MKNK1 (M1 to L424 residues) expressed in mammalian expression system assessed as residual activity at 5 uM by KINOMEscan assay relative to control
[21] = target: Inhibitor of nuclear factor kappa-B kinase subunit alpha (Homo sapiens, UniProt O15111); assay: Binding affinity to full length human IKKalpha (M1 to E745 residues) expressed in mammalian expression system by KINOMEscan assay
Chain of Inhibitor of nuclear factor kappa-B kinase subunit alpha (O15111 whole entry, the tested form may be a part): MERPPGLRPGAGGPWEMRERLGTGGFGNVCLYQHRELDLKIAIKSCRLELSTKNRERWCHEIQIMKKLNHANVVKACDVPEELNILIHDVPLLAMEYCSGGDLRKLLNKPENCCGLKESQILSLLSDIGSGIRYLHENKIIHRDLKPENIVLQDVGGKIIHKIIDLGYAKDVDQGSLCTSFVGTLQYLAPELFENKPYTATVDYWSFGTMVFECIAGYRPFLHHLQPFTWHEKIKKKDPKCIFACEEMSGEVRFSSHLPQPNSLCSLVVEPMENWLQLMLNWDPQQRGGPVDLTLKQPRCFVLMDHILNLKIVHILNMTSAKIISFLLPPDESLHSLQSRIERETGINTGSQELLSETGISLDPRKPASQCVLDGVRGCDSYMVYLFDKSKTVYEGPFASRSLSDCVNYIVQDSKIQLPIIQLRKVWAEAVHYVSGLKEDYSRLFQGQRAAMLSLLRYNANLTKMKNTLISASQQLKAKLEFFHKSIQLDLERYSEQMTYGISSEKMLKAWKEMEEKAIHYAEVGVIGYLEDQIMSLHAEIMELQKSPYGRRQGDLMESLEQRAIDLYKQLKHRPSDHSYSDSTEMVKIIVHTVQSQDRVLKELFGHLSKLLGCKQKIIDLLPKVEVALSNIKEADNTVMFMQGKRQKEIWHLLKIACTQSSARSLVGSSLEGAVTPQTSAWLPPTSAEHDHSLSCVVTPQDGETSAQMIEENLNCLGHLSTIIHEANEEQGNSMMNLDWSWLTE

[22] = Growth inhibition of human FHC cells after 48 hrs by MTT assay; assay type: cell-based
[23] = target: Insulin-like growth factor 1 receptor (Homo sapiens, UniProt P08069); assay: Binding affinity to human IGF1R (L972 to D1294 residues) expressed in bacterial expression system by KINOMEscan assay
Chain of Insulin-like growth factor 1 receptor (P08069 31-736 limits assumed): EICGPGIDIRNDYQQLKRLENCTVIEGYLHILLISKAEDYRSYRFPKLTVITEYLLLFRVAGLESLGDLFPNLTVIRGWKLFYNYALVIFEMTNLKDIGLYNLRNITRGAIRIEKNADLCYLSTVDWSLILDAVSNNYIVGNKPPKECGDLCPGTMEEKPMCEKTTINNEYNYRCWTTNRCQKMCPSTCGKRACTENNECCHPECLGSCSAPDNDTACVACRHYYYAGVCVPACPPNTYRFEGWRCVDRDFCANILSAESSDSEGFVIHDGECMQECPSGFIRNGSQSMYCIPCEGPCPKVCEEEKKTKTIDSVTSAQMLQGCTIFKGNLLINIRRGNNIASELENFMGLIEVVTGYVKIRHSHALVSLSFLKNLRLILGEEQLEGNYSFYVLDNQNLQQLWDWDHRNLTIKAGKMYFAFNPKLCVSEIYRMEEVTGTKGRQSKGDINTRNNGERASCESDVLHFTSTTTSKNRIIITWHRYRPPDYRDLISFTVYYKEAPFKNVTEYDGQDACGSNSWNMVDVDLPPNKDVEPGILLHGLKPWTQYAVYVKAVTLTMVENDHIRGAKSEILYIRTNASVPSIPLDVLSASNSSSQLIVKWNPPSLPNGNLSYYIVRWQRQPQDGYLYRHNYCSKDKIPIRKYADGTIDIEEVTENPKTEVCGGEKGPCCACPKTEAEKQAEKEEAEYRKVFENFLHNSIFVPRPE
Chain of Insulin-like growth factor 1 receptor (P08069 741-1367 limits assumed): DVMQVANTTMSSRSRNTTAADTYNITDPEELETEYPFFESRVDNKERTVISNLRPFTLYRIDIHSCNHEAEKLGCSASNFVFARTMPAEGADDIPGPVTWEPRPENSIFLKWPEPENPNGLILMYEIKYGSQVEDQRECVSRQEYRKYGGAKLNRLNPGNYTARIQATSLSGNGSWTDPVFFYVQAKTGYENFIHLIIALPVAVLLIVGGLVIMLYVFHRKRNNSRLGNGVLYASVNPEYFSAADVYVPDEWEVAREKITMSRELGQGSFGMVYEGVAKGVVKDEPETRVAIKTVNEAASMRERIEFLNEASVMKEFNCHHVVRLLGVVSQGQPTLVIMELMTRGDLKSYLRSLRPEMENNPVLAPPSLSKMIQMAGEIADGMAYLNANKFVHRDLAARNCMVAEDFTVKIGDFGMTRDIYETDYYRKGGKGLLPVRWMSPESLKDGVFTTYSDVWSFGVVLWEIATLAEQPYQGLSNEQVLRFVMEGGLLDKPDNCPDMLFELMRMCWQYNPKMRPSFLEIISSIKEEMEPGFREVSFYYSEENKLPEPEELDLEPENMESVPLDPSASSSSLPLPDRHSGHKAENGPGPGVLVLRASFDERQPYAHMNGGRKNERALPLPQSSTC

[24] = target: NUAK family SNF1-like kinase 2 (Homo sapiens, UniProt Q9H093); assay: Binding affinity to human SNARK (P22 to A333 residues) expressed in mammalian expression system by KINOMEscan assay
SW-620 [25] = assay: Growth inhibition of human SW620 cells by MTT assay; assay type: functional
In short: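 MTT viability assay: 3×10³ cells/well were pre-incubated for 24 h, then exposed to 0, 12.5, 25, 50, 100 or 200 μM for 12, 24, 48 or 72 h. MTT was added at 0.5 mg/mL final for 4 h, formazan dissolved in DMSO, and absorbance read at 570 nm. GI₅₀ was taken from growth-inhibition curves; mean ± SD of three independent experiments, each in sextuplicate.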

HT-29 [26] = assay: Cell cycle arrest in human HT-29 cells assessed as accumulation at G2-phase at 25 uM after 48 hrs by propidium iodide staining based flow cytometry (reference value: 15.45%); assay type: functional
Angiopoietin-1 receptor = Angiopoietin-1 receptor (Homo sapiens, UniProt Q02763); assay: Binding affinity to human TIE2 (N804 to T1112 residues) expressed in bacterial expression system by KINOMEscan assay
[27] = target: T2, MAP kinase-interacting serine/threonine-protein kinase 2; assay: Binding affinity to human MKNK2 (G63 to S388 residues) expressed in mammalian expression system by KINOMEscan assay
Target sequence in this assay (Q9HBH9 whole entry, the tested form may be a part): as the sequence (Q9HBH9 whole entry, looked up, the tested form may be a part) above

For `CC(C)CN(C(=O)c1cccnc1)c1c2ccccc2c(=O)n2c1[nH]c1ccccc12`, the Kd [1] was ≥ 5 µM, the Kd [2] was ≥ 5 µM and the Activity (HT-29 [3]) was “Dose-dependent effect”. For the same molecule, the Activity (SW-620 [4]) was 4.1%, the Activity (HT-29 [5]) was “Non-Toxic” and the Activity [6] was 100%. The Activity [7] was 92%, the Activity (SW-620 [8]) was 3.5% and the Activity (SW-620 [9]) was “Non-Toxic”. For the same molecule, the inhibition [10] was “Active”, the inhibition (Homo sapiens [11]) was “Active” and the Activity (SW-620 [12]) was 0.2%. The Activity [13] was 100%, the Kd (Aurora kinase B) was ≥ 5 µM and the Kd [14] was ≥ 5 µM. For the same molecule, the Activity [15] was 91%, the Activity (HT-29 [16]) was “Dose-dependent effect” and the Activity [17] was 100%. The Activity [18] was 84%, the inhibition (Homo sapiens [19]) was “Active” and the Activity [20] was 97%. The Kd [21] was ≥ 5 µM, the GI50 at 48 h [22] was > 200 µM and the Kd [23] was ≥ 5 µM. The Kd [24] was ≥ 5 µM, the GI50 (SW-620 [25]) was 23.8 µM and the Activity (HT-29 [26]) was 16.97%. For the same molecule, the Kd (Angiopoietin-1 receptor) was ≥ 5 µM and the Kd [27] was ≥ 5 µM.
